Assay [1] deals with T1, InhA (Mycobacterium tuberculosis, UniProt P9WGR1). Description: Progress curve analysis of InhA inhibition. Format: biochemical. The conditions noted are these: for kon, overall: (k5+k6)/Ki^app; for k5: EI to EI*; for k6: EI* to EI; for tR: residence time from progress curve analysis.
In assay [2] the target is T1, InhA. Description: [32P]-NAD+ direct dissociation kinetics. In kind it is binding. Conditions: 32P-NAD+ direct dissociation method. The procedure, abridged:
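InhA expressed in E. coli BL21(DE3) pLysS and purified by Ni2+-NTA and size exclusion. Ternary complex formed with 15 μM InhA, 20 μM NAD+ plus [32P]-NAD+, and 200 μM inhibitor in 30 mM PIPES pH 6.8, 150 mM NaCl, 1 mM EDTA. Spin column removed free ligand; rapid dilution into buffer started dissociation. Timed aliquots ultrafiltered (10 kDa). Run at 20 °C, or 25 °C for two compounds. kon,overall from koff via Equation 5.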

In the next assay the test system is M. tuberculosis. Description: MIC determination, microplate Alamar Blue assay. In kind it is cell-based. The conditions noted are these: 37 °C, 6 days + 24 h.
For assay [3], the target named is T1, InhA. Description: Second-harmonic generation. Conditions: 10 μM compound. In kind it is binding.
[4] abbreviates: 20 °C, calculated from Ki^app, Ki^*app, k6.
Setting [5] is: read-out: Ki^*app, 20 °C, final EI* complex.
[6] abbreviates: read-out: Ki^app, 20 °C, initial EI complex.

The source of these data is paper PMC5357606 (Journal of the American Chemical Society, 2017).

Where two headings read alike, the source gives them in different places.

T1 sequence (P9WGR1 whole entry, looked up): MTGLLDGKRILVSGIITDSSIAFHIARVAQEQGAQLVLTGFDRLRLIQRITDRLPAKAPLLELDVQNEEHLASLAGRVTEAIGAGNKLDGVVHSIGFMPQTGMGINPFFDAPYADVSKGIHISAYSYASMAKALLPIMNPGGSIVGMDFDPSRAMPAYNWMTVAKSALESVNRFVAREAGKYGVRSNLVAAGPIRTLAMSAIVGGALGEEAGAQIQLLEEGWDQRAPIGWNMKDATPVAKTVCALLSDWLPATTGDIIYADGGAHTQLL

As for `CCCCCCc1ccc(Oc2ccccc2C)c(O)c1` [PT70], on InhA [1] (20 °C), the “kon, overall” value is 1.2e+06 M⁻¹ min⁻¹; the k6 came out at 0.036 ± 0.010 min⁻¹; the tR worked out at 30 ± 7 min. Moreover, the k5 at InhA [1] (setting [4]) is 0.23 min⁻¹. Further, at InhA [1] (setting [5]), the Ki amounted to 29 ± 4 nM. In addition, at InhA [1] (setting [6]), the Ki amounted to 210 ± 34 nM. On InhA [2] (20 °C), this molecule registered a tR direct dissociation of 40 ± 4 min. Also, in the assay on M. tuberculosis, the MIC turned out to be 3.13 µg/mL.
Take `CCCCCCc1ccc(Oc2ccccc2Cl)c(O)c1` [PT91]: on InhA [1] (20 °C), the “kon, overall” value stood at 2.5e+06 M⁻¹ min⁻¹; the k6 stood at 0.013 ± 0.005 min⁻¹; the tR stood at 90 ± 37 min. For the same molecule, the k5 at InhA [1] (setting [4]) was 0.12 min⁻¹. For the same molecule, the Ki on InhA [1] (setting [5]) was 5 ± 2 nM. At InhA [1] (setting [6]), the Ki came out at 52 ± 25 nM. At InhA [2] (20 °C), this molecule yielded a tR direct dissociation of 148 ± 13 min. Besides, the MIC with M. tuberculosis turned out to be 1.56 µg/mL.
As for `CCCCCCc1ccc(Oc2ccccc2F)c(O)c1` [PT113], the k5 at InhA [1] (setting [4]) is 0.18 min⁻¹. Moreover, at InhA [1] (20 °C), the k6 was 0.026 ± 0.004 min⁻¹ and the tR worked out at 38 ± 5 min. Further, the Ki at InhA [1] (Ki^*app, 20 °C, final EI* complex) stood at 27 ± 1 nM. The Ki at InhA [1] (Ki^app, 20 °C, initial EI complex) was determined as 220 ± 6 nM. Moreover, the on-rate (kon) at InhA [1] (read-out: kon, overall) is 16000 M⁻¹ s⁻¹. Moreover, the tR direct dissociation on InhA [2] (20 °C) was determined as 31 ± 5 min.
Take `CCCCCCc1ccc(Oc2ccccc2C#N)c(O)c1` [PT119]: on InhA [1] (20 °C), the “kon, overall” value came out at 500000 M⁻¹ min⁻¹; the k6 amounted to 0.020 ± 0.0040 min⁻¹; the tR was 50 ± 0.4 min. Moreover, at InhA [1] (setting [4]), the k5 was 5.0 min⁻¹. For the same molecule, the Ki at InhA [1] (setting [5]) was 40 ± 1 nM. Further, on InhA [1] (setting [6]), the Ki turned out to be 10000 ± 2000 nM. Also, the tR direct dissociation on InhA [2] (20 °C) amounted to 47 ± 4 min. In addition, the MIC in the assay on M. tuberculosis stood at 2.5 µg/mL. Further, on InhA [3] (30-min time course), the “time course of SHG conformational change” value was “require a longer time to reach a plateau compared to PT155”. Moreover, the “increase in SHG intensity” value on InhA [3] (30 min after addition, His-tagged InhA, N = 4, mean ± SE) is reported as 13.1± 0.8%.
For `Cc1ccccc1Oc1ccc(Cn2cc(-c3ccccc3)nn2)cc1O` [PT163], the k5 at InhA [1] (25 °C, calculated) was 3.20 min⁻¹. Also, on InhA [1] (25 °C), the k6 stood at 0.0092 ± 0.002 min⁻¹ and the tR came to 113 ± 28 min. Besides, on InhA [2] (25 °C), the tR direct dissociation is 114 ± 18 min.
